Screening data deposited in PubChem by several laboratories.
NR1D1 modulator: modulators of Rev-erb alpha DNA binding, primary screen, biochemical, FITC-DNA, fluorescence polarization, uHTS; Nuclear receptor subfamily 1 group D member 1 (Homo sapiens), P20393; Rev-erbα–FITC-DNA binding, 90 min; activity, % at 10 µM; 370,000 tested, 0.79% active; AID 1259318, 2017;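 active = activity above about 14%, limit read from the data; passing the limit was not always enough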;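 note: 0% = DMSO wells with 35 nM protein and 100% = DMSO wells with 750 nM protein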
NR2E3 ag-1: inhibitors of NR2E3-RetCOR corepressor binding, primary screen, NR2E3 agonist project, biochemical, TR-FRET, GST-NR2E3, biotin-RetCOR; Photoreceptor-specific nuclear receptor (Homo sapiens), Q9Y5X4; 1536-well; inhibition of corepressor binding, % at 4.78 µM; 320,000 tested, 0.12% active;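 active = percent inhibition above the cutoff of mean plus 3 SD of all tested compounds, set per screening campaign, cut at about 20% in these data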;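 note: 0% = DMSO wells and 100% = biotin wells as full block of FRET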
Target sequence (Q9Y5X4 whole entry, looked up): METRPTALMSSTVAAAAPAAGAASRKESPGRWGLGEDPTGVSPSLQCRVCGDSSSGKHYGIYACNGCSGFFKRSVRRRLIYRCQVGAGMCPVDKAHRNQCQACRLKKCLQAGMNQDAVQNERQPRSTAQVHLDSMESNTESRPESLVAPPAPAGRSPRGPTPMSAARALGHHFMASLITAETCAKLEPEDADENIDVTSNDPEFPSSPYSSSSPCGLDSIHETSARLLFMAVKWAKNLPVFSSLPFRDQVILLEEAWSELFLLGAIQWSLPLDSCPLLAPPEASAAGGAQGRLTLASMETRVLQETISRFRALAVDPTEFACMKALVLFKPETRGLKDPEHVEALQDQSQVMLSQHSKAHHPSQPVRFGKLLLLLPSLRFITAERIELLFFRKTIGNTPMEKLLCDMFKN
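System: GST-NR2E3 and biotin-RetCOR proteins; probe or stimulus: 7 nM biotin-RetCOR; doses: compound at 4.8 µM, single dose; schedule: Compound–protein incubation for 5 h at 4 °C; detection: time-resolved FRET; read-out: percent inhibition; controls: biotin wells as high control, 0.6% DMSO wells as low control; format: 1536-well plates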
PG9 binder: binders of HIV-1 gp120 antibody PG9, primary screen, biochemical, TR-FRET; HIV-1 gp120 / PG9 antibody interaction; TR-FRET gp120-PG9 antibody binding; inhibition, % at 6.7 µM; 360,000 tested, 0.43% active; AID 624416, 2012; in the data active = inhibition above about 8.5%
NR2E3 ag-2: NR2E3 agonists in two-hybrid cells, primary screen, cell-based, luminescence, CHO-S, Gal4-NCOR/VP16-NR2E3; Photoreceptor-specific nuclear receptor (Homo sapiens), Q9Y5X4; AID 602229, 2012; luciferase; 360,000 tested, 0.35% active; inhibition of corepressor binding, % at 3.98 µM;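 active = inhibition above the mean of all tested compounds plus 3 SD, cut at about 70% in these data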;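 note: 0% = DMSO with NR2E3 transfected cells and 100% = cells lacking NR2E3 construct; higher means lower luciferase signal from less NR2E3 corepressor binding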
PG9 binder conf: binders of anti-gp120 antibody PG9, confirmation, biochemical, TR-FRET. inhibition, % at 6.7 µM. shares compounds with PG9 binder. TR-FRET PG9 antibody binding. 1,500 tested, 90% active; in the data active = inhibition above about 9%
PGV04 counter: binders of control antibody PGV04, counter-screen for PG9 antibody binder project, biochemical, TR-FRET, distinct HIV envelope site. shares compounds with PG9 binder. TR-FRET PGV04 antibody-gp120 binding. inhibition, % at 6.7 µM. 1,500 tested, 95% active. AID 651604, 2012; in the data active = inhibition above about 9.5%
NR1D1 mod conf: modulators of Rev-erb alpha DNA binding, confirmation, biochemical, FITC-DNA, fluorescence polarization, single point; 90 min; shares compounds with NR1D1 modulator; 3,000 tested, 61% active; activation, % at 25 µM;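 active = activation at or above a set limit, or at least 3 SD above the negative control mean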;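 note: 0% = 35 nM protein with DMSO and 100% = 750 nM protein high control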
RORg DNA counter: modulation of RORgamma DNA binding, dose response, counter-screen for Rev-erb alpha modulator project, biochemical, fluorescence polarization, FITC-DNA | purified RORgamma protein-FITC-DNA binding | IC50, µM | shares compounds with NR1D1 modulator | 910 tested, 8% active;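 active = Compounds whose fitted half-maximal concentration for disrupting protein-DNA binding is below 10 micromolar; the record names Rev-erb in its text, so the target is in doubt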
* marks the source's active call; other numbers are inactive results. Shown are actives, neighbours in structure and some others; about 1.5% of the full set was active somewhere.

C#CCN1CC(N2CCN(CCO)CC2)CS1(=O)=O (stereo not given) was read as NR1D1 modulator -1.
CC(CC(=O)Nc1ccc2c(c1)c(=O)n(C)n2-c1ccc2ccccc2c1)C(F)(F)F (stereo not given) was read as NR1D1 modulator 20*, PG9 binder 24*, NR2E3 ag-2 -33, PG9 binder conf 17*, PGV04 counter 24* and NR1D1 mod conf 22*.
Screening COc1cc(OC)cc(-c2c(Sc3ccccc3)c3cc(-c4ccc5c(c4)OCCO5)ccc3n2C)c1 returned NR1D1 modulator 23*, PG9 binder 45*, NR2E3 ag-2 -31, PG9 binder conf 55*, PGV04 counter 73* and NR1D1 mod conf 21*.
For O=C(CCCc1nc2ccccc2s1)Nc1nccs1 the results were NR1D1 modulator 0, NR2E3 ag-1 3, PG9 binder 0 and NR2E3 ag-2 -14.
For Cc1cc(C)nc(NC(=O)CSc2nc3cc(Cl)ccc3s2)n1 the results were NR1D1 modulator 2, NR2E3 ag-1 2, PG9 binder -2 and NR2E3 ag-2 11.
`C#CCN(C)S(=O)(=O)c1ccc(N2CCCC2)cc1Br` gave NR1D1 modulator -2.
N=C1C(c2nc3ccccc3s2)=C(O)CN1NC(=O)c1c[nH]c2ccccc12 was read as NR1D1 modulator 32*, NR2E3 ag-1 0, PG9 binder 12*, NR2E3 ag-2 -1, PG9 binder conf 22*, PGV04 counter 39*, NR1D1 mod conf 51* and RORg DNA counter >40.
For O=C(NCCc1ccc2c(c1)OCO2)c1cc(-c2ccccc2)c(N2CCOCC2)s1 the results were NR1D1 modulator 4.
O=C(O)c1cccc(N2C(=O)c3cc4cccc(Br)c4cc3C2=O)c1 was read as NR1D1 modulator 5, NR2E3 ag-1 15, PG9 binder 14*, NR2E3 ag-2 -9, PG9 binder conf 16* and PGV04 counter 22*.
`CCOC(=O)c1nn(-c2ccc(C)cc2)c(=O)cc1OCC(=O)Nc1cccc(OC)c1` gave NR1D1 modulator -10, NR2E3 ag-1 -2, PG9 binder 2 and NR2E3 ag-2 -33.
Screening CCOC(=O)c1sc(N)c(C(=O)OC)c1C returned NR1D1 modulator -1, NR2E3 ag-1 2, PG9 binder 2 and NR2E3 ag-2 -22.
O=C1C=C(N2CCOCC2)c2cccc3cccc1c23 was read as NR1D1 modulator -6, PG9 binder -5 and NR2E3 ag-2 6.
`C=CCNC(=O)c1ccc(Cn2c(=S)[nH]c3cc4c(cc3c2=O)OCO4)cc1` gave NR1D1 modulator 58*, NR2E3 ag-1 -54, PG9 binder 23*, NR2E3 ag-2 10, PG9 binder conf 16*, PGV04 counter 31*, NR1D1 mod conf 64* and RORg DNA counter inactive.
`CNC(=O)CSc1nc(-c2ccccc2)c(-c2ccccc2)o1` gave NR1D1 modulator 14*, NR2E3 ag-1 -3, PG9 binder 0, NR2E3 ag-2 -3 and NR1D1 mod conf 11.
